Laboratory results from ChEMBL document CHEMBL3097989, “Antimicrobial activity of de novo designed cationic peptides against multi-resistant clinical isolates” (Eur J Med Chem, 2014).

Tests used:
Klebsiella pneumoniae [1] = assay: Antibacterial activity against Klebsiella pneumoniae M9170 clinical isolate expressing blaOXA-GIII gene by microdilution test; assay type: functional
How it was run: (§1)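 MIC by standard broth microdilution following CLSI recommendations, in Mueller Hinton broth supplemented with Ca²⁺ (20-25mg/L) and Mg²⁺ (10-12.5mg/L); peptides tested against a panel of multi-resistant clinical isolates plus ATCC reference strains.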

Klebsiella pneumoniae [2] = assay: Antibacterial activity against Klebsiella pneumoniae M9491 clinical isolate expressing blaMOX gene by microdilution test; assay type: functional; how it was run: as §1
Klebsiella pneumoniae [3] = assay: Antibacterial activity against Klebsiella pneumoniae M9140 clinical isolate expressing blaCIT gene by microdilution test; assay type: functional; how it was run: as §1
Klebsiella pneumoniae [4] = assay: Antibacterial activity against Klebsiella pneumoniae PFAV3 by microdilution test; assay type: functional; how it was run: as §1
Acinetobacter sp. [5] = assay: Antibacterial activity against Acinetobacter sp. M5277 clinical isolate expressing blaPER gene by microdilution test; assay type: functional; how it was run: as §1
Acinetobacter sp. [6] = assay: Antibacterial activity against Acinetobacter sp. M7489 clinical isolate expressing blaOXA-51 and blaTEM gene by microdilution test; assay type: functional; how it was run: as §1
Acinetobacter sp. [7] = assay: Antibacterial activity against Acinetobacter sp. M5179 clinical isolate expressing blaOXA-51 gene by microdilution test; assay type: functional; how it was run: as §1
Acinetobacter sp. [8] = assay: Antibacterial activity against Acinetobacter sp. M5282 clinical isolate expressing blaOXA-51 gene by microdilution test; assay type: functional; how it was run: as §1
Acinetobacter sp. [9] = assay: Antibacterial activity against Acinetobacter sp. M9665 clinical isolate expressing blaOXA-51 gene by microdilution test; assay type: functional; how it was run: as §1
Pseudomonas aeruginosa [10] = assay: Antibacterial activity against Pseudomonas aeruginosa M5200 clinical isolate expressing blaVIM and blaGES-1 gene by microdilution test; assay type: functional
How it was run: (§2)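 MIC by standard broth microdilution following CLSI recommendations, in Mueller Hinton broth supplemented with Ca²⁺ (20-25 mg/L) and Mg²⁺ (10-12.5 mg/L); ATCC reference strains included in the panel.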

Pseudomonas aeruginosa [11] = assay: Antibacterial activity against Pseudomonas aeruginosa M5109 clinical isolate expressing blaVIM and blaGES-1 gene by microdilution test; assay type: functional; how it was run: as §2
Pseudomonas aeruginosa [12] = assay: Antibacterial activity against Pseudomonas aeruginosa M7728 clinical isolate expressing blaIMP gene by microdilution test; assay type: functional; how it was run: as §2
Pseudomonas aeruginosa [13] = assay: Antibacterial activity against Pseudomonas aeruginosa M11005 clinical isolate expressing blaKPC-2 gene by microdilution test; assay type: functional; how it was run: as §1
Pseudomonas aeruginosa [14] = assay: Antibacterial activity against Pseudomonas aeruginosa M7907 clinical isolate expressing blaPER gene by microdilution test; assay type: functional; how it was run: as §2
Pseudomonas aeruginosa [15] = assay: Antibacterial activity against Pseudomonas aeruginosa ATCC 27853 by microdilution test; assay type: functional; how it was run: as §1
[16] = Toxicity in human RBC assessed as hemolytic activity relative to control; assay type: cell-based, Erythrocyte; conditions: red blood cells (RBC), read-out: Activity
How it was run: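 Heparinized human whole blood diluted 3x in PBS and centrifuged 10 min at 1500 rpm, repeated three times. Cells resuspended to 10% (v/v), then diluted to about 0.5% (v/v). Peptides added at various concentrations for 30 min at 37 °C. Supernatant absorbance read at 550 nm. Lysis calculated against buffer (0%) and water (100%). Readings taken in triplicate and averaged.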

Enterococcus gallinarum [17] = assay: Antibacterial activity against Enterococcus gallinarum M2723 clinical isolate expressing vanC1 and vanA gene by microdilution test; assay type: functional; how it was run: as §1
Enterococcus gallinarum [18] = assay: Antibacterial activity against Enterococcus gallinarum M2685 clinical isolate expressing vanC1 and vanA gene by microdilution test; assay type: functional; how it was run: as §1
Enterococcus faecium [19] = assay: Antibacterial activity against Enterococcus faecium M2664 clinical isolate expressing vanA gene by microdilution test; assay type: functional; how it was run: as §1
Enterococcus faecium [20] = assay: Antibacterial activity against Enterococcus faecium M2304 clinical isolate expressing vanA gene by microdilution test; assay type: functional; how it was run: as §1
Enterococcus faecium [21] = assay: Antibacterial activity against Enterococcus faecium M6261 by microdilution test; assay type: functional; how it was run: as §1
Enterococcus faecium [22] = assay: Antibacterial activity against Enterococcus faecium M2619 clinical isolate expressing vanB gene by microdilution test; assay type: functional; how it was run: as §1
Enterococcus faecium [23] = assay: Antibacterial activity against Enterococcus faecium PZAP95 by microdilution test; assay type: functional; how it was run: as §1
Enterococcus faecalis [24] = assay: Antibacterial activity against Enterococcus faecalis M6983 clinical isolate expressing vanA gene by microdilution test; assay type: functional; how it was run: as §1
Enterococcus faecalis [25] = assay: Antibacterial activity against Enterococcus faecalis M4899 clinical isolate expressing vanB gene by microdilution test; assay type: functional; how it was run: as §1
Enterococcus faecalis [26] = assay: Antibacterial activity against Enterococcus faecalis ATCC 51299 clinical isolate expressing vanB gene by microdilution test; assay type: functional; how it was run: as §1
Enterococcus faecalis [27] = assay: Antibacterial activity against Enterococcus faecalis ATCC 29212 by microdilution test; assay type: functional; how it was run: as §1
Staphylococcus cohnii = assay: Antibacterial activity against Staphylococcus cohnii M6767 clinical isolate expressing mecA gene by microdilution test; assay type: functional; how it was run: as §2
Staphylococcus hominis = assay: Antibacterial activity against Staphylococcus hominis M2973 clinical isolate expressing mecA gene by microdilution test; assay type: functional; how it was run: as §2
[28] = tested on: Staphylococcus haemolyticus; assay: Antibacterial activity against Staphylococcus haemolyticus M3014 by microdilution test; assay type: functional; how it was run: as §2
[29] = tested on: Staphylococcus haemolyticus; assay: Antibacterial activity against Staphylococcus haemolyticus M2976 clinical isolate expressing mecA gene by microdilution test; assay type: functional; how it was run: as §2
[30] = tested on: Staphylococcus epidermidis; assay: Antibacterial activity against Staphylococcus epidermidis M2919 clinical isolate expressing mecA gene by microdilution test; assay type: functional; how it was run: as §2
Staphylococcus aureus [31] = assay: Antibacterial activity against Staphylococcus aureus M6820 clinical isolate expressing mecA gene by microdilution test; assay type: functional; how it was run: as §2
Staphylococcus aureus [32] = assay: Antibacterial activity against Staphylococcus aureus M4046 clinical isolate expressing mecA gene by microdilution test; assay type: functional; how it was run: as §2
Staphylococcus aureus [33] = assay: Antibacterial activity against Staphylococcus aureus M6794 clinical isolate expressing mecA gene by microdilution test; assay type: functional; how it was run: as §2
Staphylococcus aureus [34] = assay: Antibacterial activity against Staphylococcus aureus P28 clinical isolate expressing ermA gene by microdilution test; assay type: functional; how it was run: as §2
Staphylococcus aureus [35] = assay: Antibacterial activity against Staphylococcus aureus P33 clinical isolate expressing msrA gene by microdilution test; assay type: functional; how it was run: as §2
Staphylococcus aureus [36] = assay: Antibacterial activity against Staphylococcus aureus ATCC 29213 by microdilution test; assay type: functional; how it was run: as §2
Escherichia coli [37] = assay: Antibacterial activity against Escherichia coli M9209 clinical isolate expressing blaKPC-2 gene by microdilution test; assay type: functional; how it was run: as §1
Escherichia coli [38] = assay: Antibacterial activity against Escherichia coli PABC11 clinical isolate expressing blaCTX-M-2 gene by microdilution test; assay type: functional; how it was run: as §1
Escherichia coli [39] = assay: Antibacterial activity against Escherichia coli PNEU23 clinical isolate expressing blaOXA-GIII and blaTEM-1 gene by microdilution test; assay type: functional; how it was run: as §1
Escherichia coli [40] = assay: Antibacterial activity against Escherichia coli M7859 clinical isolate expressing blaCIT gene by microdilution test; assay type: functional; how it was run: as §1
Klebsiella pneumoniae [41] = assay: Antibacterial activity against Klebsiella pneumoniae M9885 clinical isolate expressing blaKPC-2 gene by microdilution test; assay type: functional; how it was run: as §1
Klebsiella pneumoniae [42] = assay: Antibacterial activity against Klebsiella pneumoniae M13540 clinical isolate expressing blaKPC-2 gene by microdilution test; assay type: functional; how it was run: as §1
Klebsiella pneumoniae [43] = assay: Antibacterial activity against Klebsiella pneumoniae M7647 clinical isolate expressing blaVIM, blaCTX-M-2, blaTEM-1 and blaSHV-1 gene by microdilution test; assay type: functional; how it was run: as §1
Klebsiella pneumoniae [44] = assay: Antibacterial activity against Klebsiella pneumoniae M1803 clinical isolate expressing blaPER-2, blaCTX-M-2, blaTEM-1, blaSHV and blaOXA-9 gene by microdilution test; assay type: functional; how it was run: as §1
Klebsiella pneumoniae [45] = assay: Antibacterial activity against Klebsiella pneumoniae M9375 clinical isolate expressing blaCTX-M-2, blaTEM-1 and blaSHV-1 gene by microdilution test; assay type: functional; how it was run: as §1
Klebsiella pneumoniae [46] = assay: Antibacterial activity against Klebsiella pneumoniae M9310 clinical isolate expressing blaCTX-M-2, blaTEM-1 and blaSHV-1 gene by microdilution test; assay type: functional; how it was run: as §1
Klebsiella pneumoniae [47] = assay: Antibacterial activity against Klebsiella pneumoniae M5825 clinical isolate expressing blaGES-3 and blaCTX-M-2 gene by microdilution test; assay type: functional; how it was run: as §1

Question: Which results are given for H-RIVQRIKKWLLKWKKLGY-NH2?
Answer: MIC90 (Klebsiella pneumoniae [1]): 64 µg/mL; MIC90 (Klebsiella pneumoniae [2]): 64 µg/mL; MIC90 (Klebsiella pneumoniae [3]): 32 µg/mL; MIC90 (Klebsiella pneumoniae [4]): 128 µg/mL; MIC90 (Acinetobacter sp. [5]): 64 µg/mL; MIC90 (Acinetobacter sp. [6]): 64 µg/mL; MIC90 (Acinetobacter sp. [7]): 64 µg/mL; MIC90 (Acinetobacter sp. [8]): 64 µg/mL; MIC90 (Acinetobacter sp. [9]): 128 µg/mL; MIC90 (Pseudomonas aeruginosa [10]): 64 µg/mL; MIC90 (Pseudomonas aeruginosa [11]): 64 µg/mL; MIC90 (Pseudomonas aeruginosa [12]): 64 µg/mL; MIC90 (Pseudomonas aeruginosa [13]): 128 µg/mL; MIC90 (Pseudomonas aeruginosa [14]): 64 µg/mL; MIC90 (Pseudomonas aeruginosa [15]): 64 µg/mL; hemolysis [16]: 9.5%; MIC90 (Enterococcus gallinarum [17]): 16 µg/mL; MIC90 (Enterococcus gallinarum [18]): 16 µg/mL; MIC90 (Enterococcus faecium [19]): 8 µg/mL; MIC90 (Enterococcus faecium [20]): 8 µg/mL; MIC90 (Enterococcus faecium [21]): 16 µg/mL; MIC90 (Enterococcus faecium [22]): 16 µg/mL; MIC90 (Enterococcus faecium [23]): 16 µg/mL; MIC90 (Enterococcus faecalis [24]): 128 µg/mL; MIC90 (Enterococcus faecalis [25]): 256 µg/mL; MIC90 (Enterococcus faecalis [26]): 256 µg/mL; MIC90 (Enterococcus faecalis [27]): 128 µg/mL; MIC90 (Staphylococcus cohnii): 8 µg/mL; MIC90 (Staphylococcus hominis): 4 µg/mL; MIC90 [28]: 8 µg/mL; MIC90 [29]: 8 µg/mL; MIC90 [30]: 8 µg/mL; MIC90 (Staphylococcus aureus [31]): 64 µg/mL; MIC90 (Staphylococcus aureus [32]): 32 µg/mL; MIC90 (Staphylococcus aureus [33]): 64 µg/mL; MIC90 (Staphylococcus aureus [34]): 64 µg/mL; MIC90 (Staphylococcus aureus [35]): 64 µg/mL; MIC90 (Staphylococcus aureus [36]): 32 µg/mL; MIC90 (Escherichia coli [37]): 128 µg/mL; MIC90 (Escherichia coli [38]): 32 µg/mL; MIC90 (Escherichia coli [39]): 32 µg/mL; MIC90 (Escherichia coli [40]): 16 µg/mL; MIC90 (Klebsiella pneumoniae [41]): 32 µg/mL; MIC90 (Klebsiella pneumoniae [42]): 64 µg/mL; MIC90 (Klebsiella pneumoniae [43]): 32 µg/mL; MIC90 (Klebsiella pneumoniae [44]): 64 µg/mL; MIC90 (Klebsiella pneumoniae [45]): 16 µg/mL; MIC90 (Klebsiella pneumoniae [46]): 32 µg/mL; MIC90 (Klebsiella pneumoniae [47]): 32 µg/mL
